What is called CC50 is the concentration giving 50% cytotoxicity. One may read the IC50 as the concentration at which inhibition is half-maximal. The term half-life denotes the time needed for the level to fall by half in the phase considered. Low values mean fast loss, high ones slow loss.

We go through 19 compounds from ChEMBL document CHEMBL2380285, “Quinolin-4(1H)-imines are potent antiplasmodial drugs targeting the liver stage of malaria” (J Med Chem, 2013).

Data set [1] can be described thus: Cytotoxicity against human HepG2 cells after 48 hrs by Alamar Blue assay. It counts as cell-based. For orientation: Resazurin is reduced to fluorescent resorufin, in cell work by metabolically active cells.
The test system of data set [2] is Plasmodium falciparum. As to the kind of experiment: Antiplasmodial activity against ring stage Plasmodium falciparum W2 infected in human RBC after 48 hrs by FACS analysis. It counts as functional, organism-based. The conditions noted are these: W2, 48 h. (In general: In flow cytometry, cells or beads pass a laser one at a time.)
A short description of data set [3]: Binding affinity to hematin (unknown origin) by UV-visible titration analysis.
Data set [4] relates to Plasmodium berghei. As to the kind of experiment: Antiplasmodial activity against liver stage Plasmodium berghei infected in human HuH7 cells co-expressing GFP-Luccon treated for 1 hr prior to infection followed by 24 hrs after compound washout measured after 48 hrs post-infection by Alamar Blue assay. Type of data set: functional, organism-based. The conditions noted are these: Huh-7. The method in brief:
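Huh-7 hepatoma cells infected with P. berghei were exposed to a rising series of inhibitor concentrations, with 10 μM the highest tested. IC50 was read from sigmoidal concentration–response curves.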

A short description of data set [5]: Half life in rat liver microsomes at 1 uM after 24 hrs by LC-MS/MS analysis.
Data set [6] can be described thus: Selectivity index, ratio of CC50 for human HepG2 cells to IC50 for liver stage Plasmodium berghei. Type of data set: functional.
A short description of data set [7]: Inhibition of heme crystallization to hemozoin. It counts as functional.
Data set [8] is described as follows: Inhibition of Cytochrome b-c1 complex in Plasmodium falciparum 3D7A mitochondria assessed as antimycin-sensitive decylubiquinol-cytochrome c oxidoreductase level.
Data set [9] relates to Plasmodium berghei. Put plainly: Ratio of primaquine IC50 to compound IC50 for liver stage Plasmodium berghei infected in human HuH7 cells. Type of data set: functional, Huh-7.
Data set [10] concerns the target T1, Dihydroorotate dehydrogenase (fumarate) (Saccharomyces cerevisiae S288c) (UniProt P28272).
T1 sequence (whole entry): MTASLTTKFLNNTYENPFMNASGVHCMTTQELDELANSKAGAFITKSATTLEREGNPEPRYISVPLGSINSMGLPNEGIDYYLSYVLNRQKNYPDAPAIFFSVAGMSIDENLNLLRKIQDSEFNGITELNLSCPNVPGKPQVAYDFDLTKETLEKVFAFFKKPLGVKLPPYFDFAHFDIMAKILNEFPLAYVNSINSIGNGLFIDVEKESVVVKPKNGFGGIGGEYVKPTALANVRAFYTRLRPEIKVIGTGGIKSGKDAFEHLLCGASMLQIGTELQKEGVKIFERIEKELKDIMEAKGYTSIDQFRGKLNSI
Put plainly: Inhibition of Saccharomyces cerevisiae DHODH expressed in Plasmodium falciparum Dd2 by [3H]-hypoxanthine incorporation assay in presence of proguanil.

Data set [11] concerns the target T1, Dihydroorotate dehydrogenase (fumarate) (Saccharomyces cerevisiae S288c). As to the kind of experiment: Inhibition of Saccharomyces cerevisiae DHODH expressed in Plasmodium falciparum Dd2 by [3H]-hypoxanthine incorporation assay.
Data set [12] relates to Plasmodium falciparum. Put plainly: Inhibition of Plasmodium falciparum Enoyl-ACP reductase using Crotonoyl-CoA as substrate up to 50 uM after 20 mins by fluorescence assay.
For data set [13], the system named is Plasmodium falciparum. As to the kind of experiment: Inhibition of Plasmodium falciparum thioredoxin reductase using DTNB as substrate up to 50 uM after 1 hr by colorimetric assay.

Active and inactive are the calls of the source. A value given as a limit tells only on which side of the number the result lay.

In data set [1], `CCn1cc/c(=N\c2ccc(Oc3cccc(OC(F)(F)F)c3)cc2)c2ccc(C(F)(F)F)cc21` showed a CC50 at 48 h of 12900 nM. The IC50 in the data set with Plasmodium falciparum [2] was found to be 1560 nM; in the data set on Plasmodium berghei [4], 537 nM. In data set [3], the logKA was found to be 3.9. This compound gave a half-life at 24 h, 1 µM in [5] (microsomes) of 8.5 h. The “Ratio CC50/IC50” value in data set [6] came to 24.

With `CCn1cc/c(=N\c2ccc(Oc3cccc(OC(F)(F)F)c3)cc2)c2ccc(Cl)cc21`, the CC50 at 48 h in data set [1] was 5160 nM. Further, the IC50 in [7] turned out to be 15400 nM; in the data set with Plasmodium falciparum [2], 1180 nM; in data set [8] it was 1200 nM; in the data set on Plasmodium berghei [4] it was 81 nM. In addition, in the data set with Plasmodium berghei [9], the “Ratio IC50” value came out at 94. The inhibition result (in data set [10]; in [11]; in the data set with Plasmodium falciparum [12]; in the data set with Plasmodium falciparum [13]) was “inactive” in each case. For the same compound, the logKA in data set [3] came out at 5.1. Moreover, the “Ratio CC50/IC50” value in [6] was found to be 63.7.

`Cc1nc(C)c(Cl)c(O)c1Cl` [CLOPIDOL] came in with a logKA in data set [3] of 4.7. This compound showed an IC50 in the data set on Plasmodium berghei [4] of 1460 nM.

Turning to `Cn1cc/c(=N\c2ccc(Oc3ccc(C(F)(F)F)cc3)cc2)c2ccc(Cl)cc21`, the CC50 at 48 h in [1] is 3080 nM. For the same compound, the figures for the IC50 in the data set on Plasmodium falciparum [2] and with Plasmodium berghei [4] were 1080 nM and 229 nM, respectively. Further, in data set [3], the logKA is 4.9. Besides, the half-life at 24 h, 1 µM in [5] (liver microsomes) was 4.1 h. Moreover, in [6], the “Ratio CC50/IC50” value came out at 13.4.

On to `CCn1cc/c(=N\c2cccc(CCc3ccc(OC(F)(F)F)cc3)c2)c2ccc(C(F)(F)F)cc21`, for which it took 6090 nM to reach half-maximal cytotoxicity in data set [1] (CC50 at 48 h). The IC50 in the data set on Plasmodium falciparum [2] worked out at 1670 nM; with Plasmodium berghei [4], 235 nM. The compound further came in with a logKA in data set [3] of 4.9. Further, in [6], the “Ratio CC50/IC50” value is reported as 25.9.

Consider `CCn1cc/c(=N\c2ccc(Oc3ccc(C(F)(F)F)cc3)cc2)c2ccc(Cl)cc21`, for which half-maximal cytotoxicity in data set [1] (CC50 at 48 h) was put at 3200 nM. Moreover, the IC50 in the data set with Plasmodium falciparum [2] worked out at 1260 nM; in the data set with Plasmodium berghei [4] it was 234 nM.

As for `O=C1C(O)=C([C@H]2CC[C@H](c3ccc(Cl)cc3)CC2)C(=O)c2ccccc21` [ATOVAQUONE], the IC50 in data set [8] stood at 0.3 nM; in the data set on Plasmodium berghei [4], 0.376 nM.

As for `CCn1cc/c(=N\c2cccc(CCc3ccc(OC(F)(F)F)cc3)c2)c2ccc(Cl)cc21`, the CC50 at 48 h in [1] is 3940 nM. The half-inhibitory concentration (IC50) with Plasmodium falciparum [2] was found to be 3110 nM; in the data set with Plasmodium berghei [4], 227 nM. The logKA in [3] came out at 5.2. In addition, in [6], the “Ratio CC50/IC50” value was found to be 17.4.

Regarding `CCn1cc/c(=N\c2ccc(-c3ccccc3)cc2)c2ccc(Cl)cc21`, it took 4610 nM to reach half-maximal cytotoxicity in data set [1] (CC50 at 48 h). The figures for the IC50 (in data set [7]; with Plasmodium falciparum [2]; in the data set with Plasmodium berghei [4]) were 18900 nM, 540 nM and 200 nM, respectively. The same compound returned a logKA in [3] of 5.6. Also, in [5] (liver microsomes), the half-life at 24 h, 1 µM is 4 h. Besides, in data set [6], the “Ratio CC50/IC50” value is on record as 23.6.

In data set [1], `CCn1cc/c(=N\c2ccc(Oc3ccc(OC(F)(F)F)cc3)cc2)c2ccc(Cl)cc21` gave a CC50 at 48 h of 3530 nM. For the same compound, the IC50 in data set [7] turned out to be 13500 nM; with Plasmodium falciparum [2], 960 nM; in the data set with Plasmodium berghei [4] it was 145 nM. The same compound displayed a logKA in data set [3] of 4.9. For the same compound, the “Ratio CC50/IC50” value in data set [6] is 24.3.

With `CCOC(=O)c1cn(CC)c2ccc(F)cc2/c1=N/c1ccc(-c2ccccc2)cc1`, the IC50 in the data set with Plasmodium falciparum [2] is 5320 nM; in the data set on Plasmodium berghei [4], over 10000 nM.

Compound `CCn1cc/c(=N\c2ccc(Oc3ccc(Cl)cc3)cc2)c2ccc(Cl)cc21` returned a CC50 at 48 h in [1] of 2690 nM. The IC50 came out at 16200 nM in data set [7], 1090 nM in the data set with Plasmodium falciparum [2] and 87 nM with Plasmodium berghei [4]. Moreover, the “Ratio IC50” value with Plasmodium berghei [9] worked out at 94. This compound showed a logKA in [3] of 5.1. In [5] (microsomes), this compound gave a half-life at 24 h, 1 µM of 3.9 h. The “Ratio CC50/IC50” value in data set [6] is recorded as 30.9.

For `CCn1cc/c(=N\c2ccc(Cc3ccccc3)cc2)c2ccc(Cl)cc21`, the CC50 at 48 h in [1] was 2890 nM. Besides, the IC50 with Plasmodium falciparum [2] came out at 1690 nM; in the data set on Plasmodium berghei [4], 589 nM. Also, in data set [3], the logKA turned out to be 5. Moreover, the “Ratio CC50/IC50” value in data set [6] came out at 4.91.

The compound `CCn1cc/c(=N\c2ccc(Oc3ccccc3)cc2)c2ccc(Cl)cc21` displayed a CC50 at 48 h in data set [1] of 5330 nM. For the same compound, the IC50 in the data set with Plasmodium falciparum [2] was 890 nM; in the data set with Plasmodium berghei [4] it was 214 nM. In [3], this compound showed a logKA of 5.4. The “Ratio CC50/IC50” value in data set [6] is given as 24.9.

In the data set on Plasmodium berghei [4], `O=C(CC1NCCCC1O)Cn1cnc2cc(Br)c(Cl)cc2c1=O` (stereo unspecified) [HALOFUGINONE] came in with a 50% inhibitory concentration (IC50) of 17 nM.

`CCn1cc/c(=N\c2cccc(CCc3ccc(Cl)cc3)c2)c(Cl)c1` gave an IC50 in the data set with Plasmodium berghei [4] of 407 nM.

Compound `CCN(CC)CCCC(C)Nc1ccnc2cc(Cl)ccc12` (stereo unspecified) [CHLOROQUINE] displayed an IC50 in data set [7] of 6600 nM.

On to `CCOC(=O)c1cn(C)c2ccc(F)cc2/c1=N/c1ccc(-c2ccccc2)cc1`, for which the IC50 with Plasmodium falciparum [2] was 5880 nM; with Plasmodium berghei [4], over 10000 nM.

`CCn1cc/c(=N\c2ccc(-c3ccccc3)cc2)c2ccc(C(F)(F)F)cc21` yielded a CC50 at 48 h in data set [1] of 7040 nM. Besides, the concentration for half-maximal inhibition (IC50) in data set [7] stood at 17000 nM; in the data set with Plasmodium falciparum [2] it was 590 nM; in data set [8], 28000 nM; in the data set on Plasmodium berghei [4] it was 575 nM. Also, the inhibition result (in [10]; in data set [11]; with Plasmodium falciparum [12]; in the data set with Plasmodium falciparum [13]) was “inactive” throughout. This compound displayed a logKA in data set [3] of 5.7. This compound also had a half-life at 24 h, 1 µM in [5] (liver microsomes) of 4.2 h. Also, in data set [6], the “Ratio CC50/IC50” value was 12.2.
